Several values for one entry are separate records, joined by “and”; a condition that tells them apart may be missing. Equal entries are not always repeated.
Tested on: Fibroblast
Assay: Multiplex assay against human fibroblast
Type: toxicity, cell-based
In short: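 On a CQ1 microscope at 37°C and 5% CO2, live cells were imaged after compound addition. They had been stained at seeding with Hoechst33342, BioTracker Green Microtubule Cytoskeleton Dye, MitoTracker Red and Annexin V Alexa Fluor 680. CellPathfinder machine-learning gating assigned cells to Hoechst high-intensity objects or normal cells, normal cells to healthy, pyknosed or fragmented nuclei, and pyknosed cells to mitotic or apoptotic. Tubulin, mitochondrial-mass and membrane-permeability phenotypes are per cents of healthy-nucleus cells.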

[1] = 12 h, 1 µM, compound concentration 1 uM
[2] = 12 h, 10 µM, compound concentration 10 uM
[3] = 24 h, 1 µM, compound concentration 1 uM
[4] = 24 h, 10 µM, compound concentration 10 uM
[5] = 48 h, 1 µM, compound concentration 1 uM
[6] = 48 h, 10 µM, compound concentration 10 uM

`CCCCCC(O)/C=C/[C@H]1C(=O)CC(O)C1C/C=C\CCCC(=O)O` (stereo partly drawn) was tested, and the “Population Apoptotic (%)” value [1] was 52% and 50%, the “Population Fragmented Nuclei (%)” value [1] was 24% and 40% and the “Population Healthy Nuclei (%)” value [1] was 65% and 41%. For the same compound, the “Population Hoechst High Intensity Objects (%)” value [1] was 1% and 2%, the “Population Membrane Permeable-Phenotype (%)” value [1] was 0% and 7% and the “Population Mitotic Cells (%)” value [1] was 47% and 50%. The “Population Normal (%)” value [1] was 98% and 97%, the “Population Pyknosed Nuclei (%)” value [1] was 10% and 18% and the “Population Tubulin-Different-Phenotype (%)” value [1] was 19% and 52%. For the same compound, the “Total Cell Count” value [1] was 172 and 169, the “Population Apoptotic (%)” value [2] was 42% and 34% and the “Population Fragmented Nuclei (%)” value [2] was 16% and 20%. The “Population Healthy Nuclei (%)” value [2] was 69% and 56%, the “Population Hoechst High Intensity Objects (%)” value [2] was 0% and 2% and the “Population Membrane Permeable-Phenotype (%)” value [2] was 0% and 3%. For the same compound, the “Population Mitochondria Different-Phenotype (%)” value [2] was 1% and 7%, the “Population Mitotic Cells (%)” value [2] was 57% and 65% and the “Population Normal (%)” value [2] was 99% and 97%. For the same compound, the “Population Pyknosed Nuclei (%)” value [2] was 13% and 23%, the “Population Tubulin-Different-Phenotype (%)” value [2] was 16% and 41% and the “Total Cell Count” value [2] was 139 and 101. For the same compound, the “Population Apoptotic (%)” value [3] was 35% and 50%, the “Population Fragmented Nuclei (%)” value [3] was 20% and 41% and the “Population Healthy Nuclei (%)” value [3] was 70% and 50%. The “Population Hoechst High Intensity Objects (%)” value [3] was 0% and 1%, the “Population Membrane Permeable-Phenotype (%)” value [3] was 0% and 4% and the “Population Mitochondria Different-Phenotype (%)” value [3] was 2% and 10%. For the same compound, the “Population Mitotic Cells (%)” value [3] was 64% and 50%, the “Population Normal (%)” value [3] was 99% and 98% and the “Population Pyknosed Nuclei (%)” value [3] was 8%. The “Population Tubulin-Different-Phenotype (%)” value [3] was 21% and 47%, the “Total Cell Count” value [3] was 169 and 184 and the “Population Apoptotic (%)” value [4] was 61% and 33%. For the same compound, the “Population Fragmented Nuclei (%)” value [4] was 17% and 18%, the “Population Healthy Nuclei (%)” value [4] was 72% and 59% and the “Population Hoechst High Intensity Objects (%)” value [4] was 2% and 4%. The “Population Membrane Permeable-Phenotype (%)” value [4] was 1% and 3%, the “Population Mitochondria Different-Phenotype (%)” value [4] was 3% and 1% and the “Population Mitotic Cells (%)” value [4] was 38% and 66%. The “Population Normal (%)” value [4] was 97% and 95%, the “Population Pyknosed Nuclei (%)” value [4] was 9% and 21% and the “Population Tubulin-Different-Phenotype (%)” value [4] was 21% and 29%. For the same compound, the “Total Cell Count” value [4] was 138 and 101, the “Population Apoptotic (%)” value [5] was 50% and 30% and the “Population Fragmented Nuclei (%)” value [5] was 27% and 47%. For the same compound, the “Population Healthy Nuclei (%)” value [5] was 66% and 46%, the “Population Hoechst High Intensity Objects (%)” value [5] was 3% and 2% and the “Population Membrane Permeable-Phenotype (%)” value [5] was 0% and 3%. The “Population Mitochondria Different-Phenotype (%)” value [5] was 2% and 7%, the “Population Mitotic Cells (%)” value [5] was 50% and 70% and the “Population Normal (%)” value [5] was 96% and 97%. For the same compound, the “Population Pyknosed Nuclei (%)” value [5] was 5%, the “Population Tubulin-Different-Phenotype (%)” value [5] was 19% and 42% and the “Total Cell Count” value [5] was 175 and 186. The “Population Apoptotic (%)” value [6] was 63% and 33%, the “Population Fragmented Nuclei (%)” value [6] was 17% and 30% and the “Population Healthy Nuclei (%)” value [6] was 74% and 61%. The “Population Hoechst High Intensity Objects (%)” value [6] was 4% and 0%, the “Population Membrane Permeable-Phenotype (%)” value [6] was 0% and 6% and the “Population Mitochondria Different-Phenotype (%)” value [6] was 0% and 3%. The “Population Mitotic Cells (%)” value [6] was 36% and 66%, the “Population Normal (%)” value [6] was 95% and 99% and the “Population Pyknosed Nuclei (%)” value [6] was 8%. For the same compound, the “Total Cell Count” value [6] was 141 and 104.

`COC(=O)c1ccc2c(c1)NC(=O)/C2=C(\Nc1ccc(N(C)C(=O)CN2CCN(C)CC2)cc1)c1ccccc1` [NINTEDANIB] was tested, and the “Population Apoptotic (%)” value [1] was 16.28% and 33.33%, the “Population Fragmented Nuclei (%)” value [1] was 16.48% and 7.77% and the “Population Healthy Nuclei (%)” value [1] was 59.09% and 77.67%. For the same compound, the “Population Hoechst High Intensity Objects (%)” value [1] was 0%, the “Population Membrane Permeable-Phenotype (%)” value [1] was 6.73% and 3.75% and the “Population Mitochondria Different-Phenotype (%)” value [1] was 17.31% and 10%. For the same compound, the “Population Mitotic Cells (%)” value [1] was 83.72% and 66.67%, the “Population Normal (%)” value [1] was 100% and the “Population Pyknosed Nuclei (%)” value [1] was 24.43% and 14.56%. For the same compound, the “Population Tubulin-Different-Phenotype (%)” value [1] was 38.46% and 36.88%, the “Total Cell Count” value [1] was 176 and 206 and the “Population Apoptotic (%)” value [2] was 40.91% and 35.76%. For the same compound, the “Population Fragmented Nuclei (%)” value [2] was 5.54% and 1.86%, the “Population Healthy Nuclei (%)” value [2] was 51.47% and 66.87% and the “Population Hoechst High Intensity Objects (%)” value [2] was 0.65% and 0%. The “Population Membrane Permeable-Phenotype (%)” value [2] was 29.11% and 30.65%, the “Population Mitochondria Different-Phenotype (%)” value [2] was 33.54% and 14.24% and the “Population Mitotic Cells (%)” value [2] was 59.09% and 64.24%. For the same compound, the “Population Normal (%)” value [2] was 99.35% and 100%, the “Population Pyknosed Nuclei (%)” value [2] was 43% and 31.26% and the “Population Tubulin-Different-Phenotype (%)” value [2] was 51.27% and 85.14%. The “Total Cell Count” value [2] was 309 and 483, the “Population Apoptotic (%)” value [3] was 16.22% and 30% and the “Population Fragmented Nuclei (%)” value [3] was 15.92% and 9.59%. For the same compound, the “Population Healthy Nuclei (%)” value [3] was 65.67% and 76.71%, the “Population Hoechst High Intensity Objects (%)” value [3] was 0% and the “Population Membrane Permeable-Phenotype (%)” value [3] was 3.79% and 3.57%. For the same compound, the “Population Mitochondria Different-Phenotype (%)” value [3] was 8.33% and 10.71%, the “Population Mitotic Cells (%)” value [3] was 83.78% and 70% and the “Population Normal (%)” value [3] was 100%. The “Population Pyknosed Nuclei (%)” value [3] was 18.41% and 13.7%, the “Population Tubulin-Different-Phenotype (%)” value [3] was 31.82% and 40.48% and the “Total Cell Count” value [3] was 201 and 219. The “Population Apoptotic (%)” value [4] was 45.74% and 54.65%, the “Population Fragmented Nuclei (%)” value [4] was 5.3% and 6.9% and the “Population Healthy Nuclei (%)” value [4] was 59.09% and 71.92%. The “Population Hoechst High Intensity Objects (%)” value [4] was 0.75% and 0%, the “Population Membrane Permeable-Phenotype (%)” value [4] was 12.18% and 13.36% and the “Population Mitochondria Different-Phenotype (%)” value [4] was 45.51% and 32.53%. For the same compound, the “Population Mitotic Cells (%)” value [4] was 54.26% and 45.35%, the “Population Normal (%)” value [4] was 99.25% and 100% and the “Population Pyknosed Nuclei (%)” value [4] was 35.61% and 21.18%. The “Population Tubulin-Different-Phenotype (%)” value [4] was 66.67% and 90.75%, the “Total Cell Count” value [4] was 266 and 406 and the “Population Apoptotic (%)” value [5] was 21.43% and 45%. For the same compound, the “Population Fragmented Nuclei (%)” value [5] was 19.15% and 12.93%, the “Population Healthy Nuclei (%)” value [5] was 74.89% and 78.45% and the “Population Hoechst High Intensity Objects (%)” value [5] was 0%. For the same compound, the “Population Membrane Permeable-Phenotype (%)” value [5] was 0.57% and 1.65%, the “Population Mitotic Cells (%)” value [5] was 78.57% and 55% and the “Population Normal (%)” value [5] was 100%. The “Population Pyknosed Nuclei (%)” value [5] was 5.96% and 8.62%, the “Population Tubulin-Different-Phenotype (%)” value [5] was 23.86% and 42.31% and the “Total Cell Count” value [5] was 235 and 232. The “Population Apoptotic (%)” value [6] was 60.29% and 65.38%, the “Population Fragmented Nuclei (%)” value [6] was 8.47% and 8.93% and the “Population Healthy Nuclei (%)” value [6] was 64.11% and 83.57%. The “Population Hoechst High Intensity Objects (%)” value [6] was 0%, the “Population Membrane Permeable-Phenotype (%)” value [6] was 9.43% and 8.97% and the “Population Mitochondria Different-Phenotype (%)” value [6] was 44.65% and 33.45%. For the same compound, the “Population Mitotic Cells (%)” value [6] was 39.71% and 34.62%, the “Population Normal (%)” value [6] was 100% and the “Population Tubulin-Different-Phenotype (%)” value [6] was 58.49% and 91.72%. The “Total Cell Count” value [6] was 248 and 347.

Reference: ChEMBL document CHEMBL5724801, “EUbOPEN Chemogenomics Library - Multiplex” (2024)
